These results are taken from PubChem BioAssay AID624466 (The Scripps Research Institute Molecular Screening Center, 2012).

Hit rate of the full screen: of about 360,000 compounds, about 5,400 (1.5%) were called active.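 Rule for the calls: active = inhibition above a per-plate cutoff, the mean inhibition of test compounds on that plate plus 3 SD (cut at about 49% in these data); inactive = the rest.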 Only a selection was taken, and actives are over-represented in it overall.

Chain of Trace amine-associated receptor 1 (Homo sapiens) (Q96RJ0 whole entry, looked up, the tested form may be a part): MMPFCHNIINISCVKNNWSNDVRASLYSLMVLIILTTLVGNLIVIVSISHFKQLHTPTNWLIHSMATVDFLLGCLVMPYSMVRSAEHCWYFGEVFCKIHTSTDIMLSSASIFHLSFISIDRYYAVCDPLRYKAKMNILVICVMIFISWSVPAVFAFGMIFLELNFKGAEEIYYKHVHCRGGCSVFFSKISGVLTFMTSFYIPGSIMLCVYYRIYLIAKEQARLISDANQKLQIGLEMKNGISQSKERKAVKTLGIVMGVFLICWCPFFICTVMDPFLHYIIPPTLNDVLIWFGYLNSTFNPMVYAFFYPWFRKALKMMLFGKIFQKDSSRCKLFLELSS

The target of the assay is Trace amine-associated receptor 1 (Homo sapiens) (UniProt Q96RJ0). Put plainly: blockers of beta-PEA-driven TAAR1 calcium signal – Fluo-8 calcium fluorescence, CHO RD-HGA16 cells, primary screen (AID 624466).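 Note: 0% = DMSO plus EC80 beta-PEA response and 100% = DMSO alone without agonist.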 To be noted: CHO RD-HGA16 TAAR1, Fluo-8 calcium fluorescence, antagonist; at 3 µM; hits give high values. The gist of the method:
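Test system – hTAAR1-expressing CHO RD-HGA16 cells, Gα16-coupled · Reagent – β-PEA at EC80 concentration, post-compound challenge · Compound dosing – 3 µM, single point · Timing – 140 s kinetic read after compound, 140 s after agonist · Detection – Fluo-8 intracellular calcium dye fluorescence, real-time kinetic reads · Control set – DMSO and EC80 PEA controls · Repeats – n of 1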
Consider `CCc1c(-c2ccccc2OC)ncn1CCc1ccccc1OC`, for which the inhibition was 14.3% (inactive).

Regarding `COC(=O)[C@@]12C[C@@H](CC(=O)NCCCCc3ccccc3)C(=O)N(Cc3ccccc3)C1=CCC(C)(C)C2`, the inhibition was 1.67% (inactive).

For the molecule `Cc1nc2ccc(NC(=O)N3CCC(c4ccccc4)C3)cc2nc1C` (centres undefined), the inhibition is -3.01% (inactive).

With `CCNS(=O)(=O)c1ccc(CCC(=O)N2CCN(c3ccc(OC)cc3)CC2)cc1`, the inhibition is 8.27% (inactive).

As for `O=C1Nc2ccccc2C1=NN=Cc1ccco1`, the inhibition is -11.4% (inactive).

As for `O=C1NC[C@@H](c2ccccc2)OC(=O)[C@H](Cc2ccc(F)cc2)CC/C=C/C[C@H]1CC(=O)N(CCO)Cc1ccccc1`, the inhibition was 74% (active).

With `CC(=O)c1ccc(S(=O)(=O)NCC2CCN(C(=O)C(=O)c3cccs3)CC2)cc1`, the inhibition is -6.62% (inactive).

Consider `CN(C)C(=O)N1CCN(C(=O)[C@@H](Cc2ccccc2)NC(=O)[C@H]2O[C@@H](n3ccc(N)nc3=O)[C@H](O)[C@@H]2O)CC1`, for which the inhibition is -11.3% (inactive).

For the molecule `Cc1ccc2oc(=O)ccc2c1`, the inhibition is 2.03% (inactive).

Consider `CC(=O)n1cc([C@@H]2C=C(C(=O)N3CCN(Cc4ccc5c(c4)OCO5)CC3)O[C@H](OCc3ccc(CO)cc3)C2)c2ccccc21`, for which the inhibition is 49.4% (active).

With `COc1cc(NC(=O)C2=CC(c3ccco3)=NS(=O)(=O)N2C)cc(OC)c1OC`, the inhibition was -8.05% (inactive).

Turning to `COC(=O)C1=C(C)N(Cc2ccc(F)cc2)C(=S)NC1c1cccc(Cl)c1` (centres undefined), the inhibition was 64.3% (active).

Consider `CCOc1ccc(N2CC(C(=O)NCc3ccccn3)CC2=O)cc1` (centres undefined), for which the inhibition is -11.4% (inactive).

Take `COc1ccc(-n2nc(C(=O)NCC(=O)N3CCC(C(N)=O)CC3)c3ccccc3c2=O)cc1OC`: the inhibition was 1.2% (inactive).

`CCOC(=O)[C@]12CCCC=C1N(CCC1=CCCCC1)C(=O)[C@H](CC(=O)NCCCCc1ccccc1)C2`: the inhibition is -5.96% (inactive).

On to `COC(=O)[C@@]1(Sc2ccc(C)cc2)CC(=O)N(c2cccc(SC)c2)[C@@H]1c1ccccc1`, for which the inhibition was 67.8% (active).

`COc1cc(OC)nc(N/N=C(\c2ccccc2)c2ccncc2)n1`: the inhibition was 5.98% (inactive).

`COC(=O)c1ccc(C2NC(=O)NC(C)=C2C(=O)N(C)C)cc1` (centres undefined): the inhibition was -4.25% (inactive).

Take `Cc1cccc(NC(=O)c2ccc(COc3ccccc3[N+](=O)[O-])o2)n1`: the inhibition is 51.5% (active).

`CCCn1nc(C(=O)Nc2ccc3nc(C)sc3c2)c2ccccc2c1=O`: the inhibition is -20.5% (inactive).

As to `CCOc1ccc(NC(=O)Nc2ccc(N(C)C(C)=O)cc2)cc1`, the inhibition was 51.5% (active).

Regarding `O=C(/C=C(O)/C=C/c1ccc(O)cc1)/C=C/c1ccc(O)cc1`, the inhibition is 68.2% (active).

As to `Cc1[nH]nc2c1C(c1ccc(Br)cc1)NC2=O` (centres undefined), the inhibition was -19.4% (inactive).

Take `CC(C)(C)n1nc2c(c1NC(=O)c1ccc(S(=O)(=O)N3CCCC3)cc1)CS(=O)C2` (centres undefined): the inhibition is 4.79% (inactive).

On to `COc1cc(OC)cc(-c2c(C#Cc3ccsc3)c3cc(-c4ccc(OC)cc4F)ccc3n2C)c1`, for which the inhibition is 10.3% (inactive).

On to `NS(=O)(=O)c1ccc(CNC(=S)NC(=O)c2ccco2)cc1`, for which the inhibition is 6.18% (inactive).

With `COc1ccc(/C=C/C(=O)c2c(O)cc(OC)cc2OC)cc1`, the inhibition is 1.09% (inactive).

Regarding `CCOC(=O)C1C(c2ccc(OC)c(OC)c2)c2c([nH][nH]c2=O)CC1(C)O` (centres undefined), the inhibition was 56.8% (active).

For the molecule `O=C(COC(=O)c1cc(S(=O)(=O)N2CCOCC2)ccc1Cl)NCCc1ccccc1`, the inhibition was -6.27% (inactive).

Consider `CC(C)(C)OC(=O)CNC(=O)c1[nH]cnc1C(=O)N[C@@H](Cc1ccccc1)C(=O)OCc1ccccc1`, for which the inhibition was 51.3% (active).

Regarding `Cc1cc(S(=O)(=O)N2CCOCC2)ccc1OCC(=O)Nc1cccc(C(F)(F)F)c1`, the inhibition is 30.6% (inactive).

In the case of `NC(Cc1ccccc1)c1csc(Nc2cc(Oc3ccccc3)ncn2)n1` (centres undefined), the inhibition is 49.7% (active).

On to `COc1cc(OC)cc(-c2sc3ccc(OC)cc3c2-c2ccc3cc[nH]c3c2)c1`, for which the inhibition was -5.68% (inactive).

On to `CCOC(=O)N1CCN(C(=O)C[C@@H]2C[C@@]3(C(=O)OC)CC(C)(C)CC=C3N(Cc3ccco3)C2=O)CC1`, for which the inhibition is -19% (inactive).

On to `Cc1c(C(=O)NCc2ccccc2)cnn1-c1ccccc1`, for which the inhibition is -4.01% (inactive).

`COc1cccc(CNC(=O)[C@H]2CCCN2C(=O)[C@H]2CCCN2C(=O)c2cc(F)cc(F)c2)c1`: the inhibition is 4.19% (inactive).

`CCN(CC)CCCC(C)n1c2nc(=O)[nH]c(=O)c-2nc2cc(Cl)ccc21` (centres undefined): the inhibition is 72% (active).

As to `Cc1cc(C)nc(SC2CCCCC2NS(=O)(=O)c2ccc(Cl)cc2)n1` (centres undefined), the inhibition is -8.5% (inactive).

For the molecule `Cc1ccc(CNC(=O)c2cc(-c3ccccc3C)n(CC3CC(c4cccc([N+](=O)[O-])c4)=NO3)n2)cc1` (centres undefined), the inhibition was 7.96% (inactive).

In the case of `O=C(Nc1ccc(Br)cc1)C1CCC(=O)N1Cc1ccccc1Cl` (centres undefined), the inhibition was 11.4% (inactive).

Take `Cc1c(CNCCc2ccccc2)c(C(=O)O)c(C)n1-c1ccccc1`: the inhibition is 65.9% (active).

With `CCC(C)(C)NC(=O)c1cc([N+](=O)[O-])ccc1N1CCCCC1`, the inhibition was -10.4% (inactive).

For the molecule `CCC(=O)c1ccc(OCC(O)CN2CCN(c3cccc(C(F)(F)F)c3)CC2)cc1` (centres undefined), the inhibition was 19.9% (inactive).

For the molecule `COC(=O)C1(C(=O)OC)C[C@H](c2ccccc2)N(Cc2ccccc2OC)[C@@H]1c1ccccc1`, the inhibition is -23.2% (inactive).

With `COC(=O)[C@]12C[C@H](CC(=O)NCCC(C)C)C(=O)N(CCc3ccc(OC)c(OC)c3)C1=C[C@H](C(C)(C)C)O[C@@H]2C`, the inhibition was -15.9% (inactive).

`Cc1ccccc1N/C(SCc1ccc(Cl)cc1)=C(/C#N)C(N)=O`: the inhibition was -9.21% (inactive).

In the case of `CNS(=O)(=O)c1cccc(C(=O)OCC(=O)N2c3ccccc3NC(=O)C2(C)C)c1`, the inhibition was 0.12% (inactive).

For `O=C(N[C@H]1CC[C@H](CC(=O)N2CCCCC2)O[C@@H]1CO)c1cccc(F)c1`, the inhibition was 4.76% (inactive).

In the case of `COc1ccc(C(C(=O)NCc2ccccc2)N(Cc2cccs2)C(=O)c2cnccn2)cc1` (centres undefined), the inhibition is 53.3% (active).

As to `COC(=O)C(C(=O)OC)c1ccccc1NS(=O)(=O)c1cccc2ccccc12`, the inhibition was -21.2% (inactive).

`CN(C)c1ccc(C=NCCc2ccc(S(N)(=O)=O)cc2)cc1`: the inhibition is -1.3% (inactive).

With `CN(CC(=O)NCc1ccc(Cl)cc1)S(=O)(=O)c1cccs1`, the inhibition is -2.12% (inactive).

Turning to `O=C1NC[C@H](CCCCN2C[C@H](Cc3ccccc3)N(Cc3ccccc3)C(=O)C2=O)N(CCc2ccc(O)cc2)C1=O`, the inhibition was -9.2% (inactive).

As to `Cc1ccc(/C=N/NC(=O)C2=NNC(c3ccccc3)(c3ccccc3)C2)c(O)c1`, the inhibition is 0.27% (inactive).

Take `CCOC(=O)C1=C(C(=O)OCC)C2N(Cc3ccc(C#N)cc3)c3ccccc3[C@@]23C[C@@H](C(=O)OC)N(S(=O)(=O)c2ccc(F)cc2)C3=N1` (some centres undefined): the inhibition was -16.3% (inactive).

As for `COc1ccc(NC(=O)CCS(=O)(=O)c2cc3c(cc2Cl)NC(=O)CO3)cc1OC`, the inhibition is -9.29% (inactive).

Regarding `Cc1ccc(N)cc1CN1CCN(c2ncc(Cc3ccccc3)cn2)CC1`, the inhibition is -11.9% (inactive).

On to `COc1ccc2c(c1)C(SCC(=O)NCc1ccccc1)CC(C)(C)O2` (centres undefined), for which the inhibition is 13% (inactive).

As to `CCc1ccc(S(=O)(=O)Nc2cc3c(cc2N2CCCCC2)n(C)c(=O)c(=O)n3C)cc1`, the inhibition is -20.8% (inactive).

As usually defined, the inhibition is the relative decrease from the control value, in per cent.
